From PubChem
Shown are actives, neighbours in structure and some others; about 3.5% of the full set was active somewhere.
RGS4 act: RGS4 potentiation or activation. HEK293 M3R/inducible RGS4, carbachol calcium flux Fluo4; hits give low values. actives 0.92% (n = 310,000). B-score at 10 µM;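 active means B-score of the integrated calcium signal more than 4 SD below the library mean, with starting fluorescence not abnormally high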;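 further: negative B-score means reduced calcium response which marks RGS4 activation or potentiation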
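Material: M3R-expressing HEK293 line, RGS4 induced by doxycycline | Schedule: Overnight RGS4 induction, 30 min dye load 37 °C, 20 min compound RT | Measured by: Fluo4 fluorescence kinetic imaging of calcium | Read-out: Integrated calcium ratio converted to B score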
MrgX1 allo act: allosterically activates human MrgX1 receptor signaling; Q96LB2; MrgX1-HEK293, Fluo-4 calcium flux, FDSS; hits give high values; B-score at 10 µM; actives 0.63% (n = 310,000);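 active means plate-corrected calcium response at least 3 library SD above typical, normal starting fluorescence, not activating the receptor alone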;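 further: compound read alongside a low EC10 to EC30 dose of BAM8-22 agonist; peak minus trough fluorescence over baseline measured at the second addition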
Target sequence (Q96LB2 whole entry, looked up): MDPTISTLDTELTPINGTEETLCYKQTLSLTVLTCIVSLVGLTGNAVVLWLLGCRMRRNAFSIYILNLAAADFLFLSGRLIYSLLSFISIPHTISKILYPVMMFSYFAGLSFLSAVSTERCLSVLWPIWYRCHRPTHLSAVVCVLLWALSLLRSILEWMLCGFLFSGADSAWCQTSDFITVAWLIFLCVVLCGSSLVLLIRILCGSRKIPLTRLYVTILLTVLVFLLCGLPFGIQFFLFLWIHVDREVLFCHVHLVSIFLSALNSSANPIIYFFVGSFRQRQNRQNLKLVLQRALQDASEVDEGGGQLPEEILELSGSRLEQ
MrgX1 ag: activates human MrgX1 receptor signaling | Q96LB2 | AID 588627 | B-score at 10 µM | MrgX1-HEK293 cells, Fluo-4 calcium fluorescence, agonist mode; hits give high values | actives 0.44% (n = 310,000);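 active means calcium response B-score plate-corrected fluorescence ratio at least 3 library SD, with starting fluorescence B-score inside 5 SD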
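Material: MrgX1-expressing HEK293 cells / Dosing: compound as first of three additions / Incubation: overnight seeding, then 1 h dark dye loading / Signal: Fluo-4 NW calcium fluorescence / Evaluation: B-scored fluorescence response ratio / Benchmarks: positive and negative control wells on each plate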
MrgX1 antag: human MrgX1 receptor antagonism, primary screen; Q96LB2; actives 1.3% (n = 310,000); B-score at 10 µM; AID 588676; MRGX1-HEK293 calcium flux, Fluo-4, BAM8-22 antagonism; hits give low values;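 active means calcium-response B-score plate-corrected more than 3 library SD below zero, starting fluorescence within 5 deviations, no agonist response on first addition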;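 further: peak minus trough fluorescence over baseline after final BAM8-22 challenge near maximal dose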
RGS4 block: inhibitors of human RGS4. P49798. HEK293 M3R/RGS4 inducible, Fluo-4 calcium flux; hits give high values; triggered by carbachol at its EC20. B-score at 10 µM. actives 0.45% (n = 310,000). AID 463165;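 active means B-score, a plate-corrected calcium signal, over three deviations above library mean, with baseline fluorescence within five deviations of library mean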;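 further: RGS4 expression induced by doxycycline in cells with stable M3 receptor; B-score is computed from the integrated fluorescence ratio over baseline after carbachol; higher B-score means a larger calcium signal and so more RGS4 inhibition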
* marks the source's active call; other numbers are inactive results; i = inactive; . = no result given.

SMILES	RGS4 act	MrgX1 allo act	MrgX1 ag	MrgX1 antag	RGS4 block
Cc1ccc(-n2nc(C)c3c2OC(N)=C(C#N)C3c2ccncc2)cc1 (configuration not stated)	i	i	i	i	i
O=C(Cn1ncc2c3ccccc3n(Cc3ccc(F)cc3)c2c1=O)N1CCN(c2ncccn2)CC1	i	i	i	-8.1*	i
CCCc1nc2ccccc2c(=O)n1NC(=O)c1c(O)c2ccccc2n(C)c1=O	i	10*	i	i	i
O=C(Oc1ccc(Br)cc1C(=S)N1CCOCC1)c1ccc([N+](=O)[O-])cc1[N+](=O)[O-]	-7.5*	i	i	i	i
Cc1ccc(C2C=C(c3ccccc3OC(F)F)Nc3ncnn32)cc1 (configuration not stated)	i	i	i	i	i
N=C1/C(=C/c2ccc(OC(=O)c3ccco3)cc2)C(=O)N=C2SC=CN12	i	12*	i	i	i
c1coc(-c2nnc3sc(Cc4cccs4)nn23)c1	i	i	i	-7.2*	i
C=CCc1cccc2cc(C(=O)Nc3ccc(CC(=O)O)cc3)c(=O)oc12	i	i	i	i	i
COCCn1c(=NC(=O)/C=C/c2ccccc2)sc2cc(NC(C)=O)ccc21	i	i	i	-4.9*	i
COc1cccc(NC(=S)N2CCN(S(C)(=O)=O)CC2)c1	i	i	i	i	i
CCc1ccc(-n2cnc3cc(C(=O)NCC(OC)OC)ccc32)cc1	i	i	i	i	i
CC1(C(=O)NNC(=S)NCc2ccco2)CC1(Cl)Cl (configuration not stated)	i	i	i	-4.7*	i
CN(C)CCNc1oc(COc2ccc(Cl)cc2Cl)nc1C#N	i	i	i	-6.5*	i
O=C(/C(=C/c1cccnc1)n1ccnc1)c1ccc(Cl)cc1Cl	i	i	33*	i	i
O=C(/C=C/c1ccccc1)CC(O)(c1ccccc1)C(F)(F)F (configuration not stated)	-10*	i	i	i	i
CC(NC(=O)C12CC3CC(CC(O)(C3)C1)C2)c1ccccc1 (configuration not stated)	i	i	i	i	i
O=C(Cc1c(F)c(F)c(F)c(F)c1F)Nc1nc(-c2ccccc2)cs1	-7.1*	i	i	i	i
O=C1N/C(=N\N=C\c2cccs2)SC1Cc1ccc(Cl)cc1 (configuration not stated)	i	i	i	i	i
Nc1c(C(=O)C2CC2)sc2nc(-c3ccccc3)cc(C(F)(F)F)c12	-9.3*	i	i	i	i
CCN(CC(=O)Nc1ccc2c(c1)OCCO2)C(=O)/C=C/c1cccc(Br)c1	i	i	i	i	i
Cc1ccsc1C=C1C(=O)c2ccccc2C1=O	i	i	i	i	i
COc1ccc(N2C(=O)CSC2c2ccc3c(c2)OCO3)cc1 (configuration not stated)	-7*	i	i	i	i
COc1ccc(/C=N/NC(=S)Nc2ccccc2[N+](=O)[O-])cc1O	i	6.8*	i	i	i
N#C/C(C(N)=O)=C1/CCc2ccccc2N1	i	i	i	-4.9*	i
CCOC(=O)N1CCN(c2nc(N(c3ccccc3)c3ccccc3)nc(-n3ccnc3)n2)CC1	-7.1*	i	i	i	i
CC1(C)CC1C(=O)Nc1ccc([N+](=O)[O-])cc1Br (configuration not stated)	i	i	i	i	i
Cc1onc(-c2ccccc2)c1C(=O)N/N=C/C=C/c1ccccc1	i	i	i	i	i
CC[C@H](C)/C=C/C1=CC2=C(Cl)C(=O)[C@@]3(C)OC(=O)C(C(=O)[C@H](C)[C@@H](C)O)=C3C2=CO1	i	10*	i	i	i
